Reference: ChEMBL document CHEMBL1157350, “The structure-activity relationship study on 2-, 5-, and 6-position of the water soluble 1,4-dihydropyridine derivatives blocking N-type calcium channels” (Bioorg Med Chem Lett, 2008)
In brackets after ≈: the same amount, converted by molar mass.

Tests used:
[1] = Inhibition of voltage-dependent N-type calcium channel in human IMR32 cells assessed as effect on calcium influx; assay type: cell-based; conditions: IMR-32
[2] = biological target: Voltage-gated L-type calcium channel (Rattus norvegicus, UniProt P22002+Q02485+P27732); experiment: Inhibition of voltage-dependent L-type calcium channel in rat thoracic aorta ring assessed as effect on high K+ induced contraction by Magnus method; assay type: tissue-based
[3] = Aqueous solubility of the compound; assay type: physicochemical; conditions: buffer
In short: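 Aqueous suspension left overnight, centrifuged at 10,000 rpm for 5 min; supernatant diluted and quantified by HPLC.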

[4] = Distribution coefficient, log D of the compound; assay type: physicochemical; conditions: octanol/water
In short: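 Calculated logD at pH 7.4 (PrologD).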

Rattus norvegicus = organism: Rattus norvegicus; experiment: Inhibition of voltage-dependent N-type calcium channel in rat superior cervical ganglion neurons assessed as effect on Ba2+ current at holding potential of -60 mV at 10 uM by electrophysiology; assay type: tissue-based

| Compound | IC50 [1] [nM] | IC50 [2] [nM] | solubility [3] [mg/mL] | logD [4] | inhibition (Rattus norvegicus) [%] |
| --- | --- | --- | --- | --- | --- |
| COC(OC)C1=C(C(=O)OC/C=C/c2ccc(C(F)(F)F)cc2)C(c2cccc(Cl)c2)C(C(=O)O)=C(C)N1 (stereo unspecified) | 2000 | 3200 | – | – | – |
| COC(OC)C1=C(C(=O)OC/C=C/c2ccccc2Cl)C(c2cccc(Cl)c2)C(C(=O)O)=C(C)N1 (stereo unspecified) | 1800 | 700 | – | – | – |
| COC(OC)C1=C(C(=O)OC/C=C/c2ccccc2)C(c2cccc(Cl)c2)C(C(=O)O)=C(C)N1 (stereo unspecified) | 3000 | 8100 | > 15 | 1.29 | 85 |
| CC1=C(C(=O)O)C(c2cccc([N+](=O)[O-])c2)C(C(=O)OC/C=C/c2ccccc2)=C(C)N1 (stereo unspecified) | 3500 | – | – | – | – |
| COC(OC)C1=C(C(=O)OC/C=C/c2ccc(Cl)cc2)C(c2cccc(Cl)c2)C(C(=O)O)=C(C)N1 (stereo unspecified) | 1700 | 1400 | – | – | – |
| COc1ccccc1/C=C/COC(=O)C1=C(C(OC)OC)NC(C)=C(C(=O)O)C1c1cccc(Cl)c1 (stereo unspecified) | 2500 | 5900 | 10.2 (≈ 19.8 mM) | 1.2 | – |
| COc1ccc(/C=C/COC(=O)C2=C(C(OC)OC)NC(C)=C(C(=O)O)C2c2cccc(Cl)c2)cc1 (stereo unspecified) | 2100 | 540 | – | – | – |
| COc1cccc(/C=C/COC(=O)C2=C(C(OC)OC)NC(C)=C(C(=O)O)C2c2cccc(Cl)c2)c1 (stereo unspecified) | 3000 | 4400 | – | – | – |
| CC1=C(C(=O)O)C(c2cccc(Cl)c2)C(C(=O)OC/C=C/c2ccccc2)=C(C#N)N1 (stereo unspecified) | 5800 | 2000 | – | – | – |
| COCCOC(=O)C1=C(C)NC(C)=C(C(=O)OC/C=C/c2ccccc2)C1c1cccc([N+](=O)[O-])c1 (stereo unspecified) [CILNIDIPINE] | 1600 | – | – | – | – |
| CC1=NC(C)=C(C(=O)O)C(c2cccc(Cl)c2)/C1=C(\O)OC/C=C/c1ccccc1 (stereo unspecified) | 1000 | – | – | – | – |
| COC(OC)C1=C(C(=O)OC/C=C/c2ccc(F)cc2)C(c2cccc(Cl)c2)C(C(=O)O)=C(C)N1 (stereo unspecified) | 1800 | 2000 | – | – | – |
| CCC1=C(C(=O)OC/C=C/c2ccccc2)C(c2cccc(Cl)c2)C(C(=O)O)=C(C)N1 (stereo unspecified) | 810 | 7 | – | – | – |
| COC(OC)C1=C(C(=O)O)C(c2cccc(Cl)c2)C(C(=O)OC/C=C/c2ccccc2)=C(C)N1 (stereo unspecified) | 3900 | 1300 | – | – | – |
| CN[C@@H](CC(C)C)C(=O)NCCCC(c1ccc(F)cc1)c1ccc(F)cc1 | – | – | – | – | 83 |
| CC1=C(C(=O)O)C(c2cccc(Cl)c2)C(C(=O)OCCC(c2ccccc2)c2ccccc2)=C(C(F)(F)F)N1 (stereo unspecified) | 1700 | – | 3.5 (≈ 6.3 mM) | 3.51 | – |
| COC(OC)C1=C(C(=O)OC/C=C/c2cccc(Cl)c2)C(c2cccc(Cl)c2)C(C(=O)O)=C(C)N1 (stereo unspecified) | 1400 | 1000 | – | – | – |
